Reference: ChEMBL document CHEMBL1156222, “Tetrahydropyridine derivatives with inhibitory activity on the production of proinflammatory cytokines: part 2” (Bioorg Med Chem Lett, 2010)

What was measured:
Blood [1] = assay: Antiinflammatory activity in human whole blood assessed as inhibition of LPS-induced TNFalpha production after 6 hrs; format: functional, tissue-based
Outline: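 Human whole blood was stimulated with LPS, and TNFα production was measured. % inhibition was plotted against log test concentration, and IC50 came from a least-squares linear regression. 95% confidence intervals were calculated by Fieller's theorem. Values are mean and S.D. of three to four determinations.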

Mus musculus [2] = assay: Antiinflammatory activity in po dosed mouse assessed as inhibition of LPS-induced TNFalpha production administered 30 mins before LPS challenge measured after 1 hr by ELISA; format: functional; conditions: read-out: ID50 (the source's name)
Outline: (§1)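 LPS-induced TNFα production was measured in mice, with N = 5. Activity is reported either as ID50 or as % inhibition at a single 20 mg/kg dose.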

Mus musculus [3] = assay: Antiinflammatory activity in mouse assessed as inhibition of LPS-induced TNFalpha production at 20 mg/kg, po administered 30 mins before LPS challenge measured after 1 hr by ELISA; format: functional; outline: as §1
Blood [4] = assay: Antiinflammatory activity in human whole blood assessed as inhibition of LPS-induced TNFalpha production at 10 uM after 6 hrs; format: functional
Outline: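 Human whole blood was stimulated with LPS, and inhibition of TNFα production was measured at a single test concentration of 10 μM. Values are mean and S.D. of three to four determinations.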

Mus musculus [5] = organism: Mus musculus; assay: Selectivity ratio of compound ID50 to 4-(2-(4-fluorophenyl)-4-(1,2,3,6-tetrahydropyridin-4-yl)-1H-pyrrol-3-yl)pyridine ID50 for antiinflammatory activity in mouse; format: functional

For `Fc1ccc(-c2[nH]cc(C3=CCN(Cc4ccccc4)CC3)c2-c2ccncc2)cc1`, which IC50 (Blood [1]) is on record?
The IC50 was > 30000 nM.

With `CC(C)N1CC=C(c2c[nH]c(-c3ccc(F)cc3)c2-c2ccncc2)CC1` as the molecule, how does the ED50 (Mus musculus [2]) read?
Its ED50 is 6.18 mg/kg.

And the IC50 (Blood [1])?
The IC50 was 980 nM.

Which results are given for `CCCCCCCCN1CC=C(c2c[nH]c(-c3ccc(F)cc3)c2-c2ccncc2)CC1`?
IC50 (Blood [1]): 1380 nM; inhibition in vivo at 20 mg/kg (Mus musculus [3]): 45%

How did the ED50 (Mus musculus [2]) turn out when `CCN1CC=C(c2c[nH]c(-c3ccc(F)cc3)c2-c2ccncc2)CC1` was run?
The ED50 was 6.67 mg/kg.

And the IC50 (Blood [1])?
The IC50 was 1210 nM.

Which results are given for `CC1C=C(c2c[nH]c(-c3ccc(F)cc3)c2-c2ccncc2)CCN1` (configuration not stated)?
ED50 (Mus musculus [2]): 2.29 mg/kg; IC50 (Blood [1]): 710 nM

With `CN1CCC(c2c[nH]c(-c3ccc(F)cc3)c2-c2ccncc2)=CC1Cc1ccccc1` (configuration not stated) as the molecule, how does the inhibition at 10 µM (Blood [4]) read?
The inhibition at 10 µM was 30.8%.

`CCCN1CCC(c2c[nH]c(-c3ccc(F)cc3)c2-c2ccncc2)=CC1C` (configuration not stated) was tested. Which ED50 (Mus musculus [2]) did it give?
Its ED50 is 2.79 mg/kg.

And the IC50 (Blood [1])?
The IC50 was 440 nM.

Which ED50 (Mus musculus [2]) does the source give for `CC1CC(c2c[nH]c(-c3ccc(F)cc3)c2-c2ccncc2)=CCN1C` (configuration not stated) here?
The ED50 was 2.73 mg/kg.

What about the IC50 (Blood [1]) of the same molecule?
The IC50 was 1280 nM.

With `CN1CC=C(c2c[nH]c(-c3ccc(F)cc3)c2-c2ccncc2)CC1` as the molecule, how does the ED50 (Mus musculus [2]) read?
The ED50 was 2.89 mg/kg.

What about the IC50 (Blood [1]) of the same molecule?
Its IC50 is 3960 nM.

What about the Ratio (Mus musculus [5]) of the same molecule?
The Ratio was >2.

For `CCN1CCC(c2c[nH]c(-c3ccc(F)cc3)c2-c2ccncc2)=CC1C` (configuration not stated), which ED50 (Mus musculus [2]) is on record?
Its ED50 is 5.28 mg/kg.

What about the IC50 (Blood [1]) of the same molecule?
Its IC50 is 1610 nM.

Which IC50 (Blood [1]) does the source give for `CC(C)(C)N1CC=C(c2c[nH]c(-c3ccc(F)cc3)c2-c2ccncc2)CC1` here?
Its IC50 is > 10000 nM.

How did the ED50 (Mus musculus [2]) turn out when `CCCN1CC=C(c2c[nH]c(-c3ccc(F)cc3)c2-c2ccncc2)CC1` was run?
The ED50 was 6.75 mg/kg.

And the IC50 (Blood [1])?
The IC50 was 520 nM.

With `C=CCC1C=C(c2c[nH]c(-c3ccc(F)cc3)c2-c2ccncc2)CCN1C` (configuration not stated) as the molecule, how does the inhibition at 10 µM (Blood [4]) read?
Its inhibition at 10 µM is 48.7%.

What does the source list for `CC1C=C(c2c[nH]c(-c3ccc(F)cc3)c2-c2ccncc2)CCN1C` (configuration not stated)?
ED50 (Mus musculus [2]): 1.42 mg/kg; IC50 (Blood [1]): 630 nM

How did the ED50 (Mus musculus [2]) turn out when `CN1C(C)(C)C=C(c2c[nH]c(-c3ccc(F)cc3)c2-c2ccncc2)CC1(C)C` was run?
The ED50 was 7.27 mg/kg.

And the IC50 (Blood [1])?
The IC50 was 8440 nM.
